Measured values from different studies.
Lines come from different studies, so protocols differ.
Target: Death-associated protein kinase 2 (DAPK2, Homo sapiens, UniProt Q9UIK4)

| SMILES | read-out | mode | technique | concentration | quantity | value |
| --- | --- | --- | --- | --- | --- | --- |
| Cn1cncc1[C@@](O)(COc1ccc(C#N)cc1-c1ccc(OC(F)(F)F)cc1)c1ccc(C#N)cc1 | cell-free assay |  | competition with immobilised ligand | 1 µM | remaining binding | 97% |
| COc1cc(Nc2ncc(F)c(Nc3ccc4c(n3)NC(=O)C(C)(C)O4)n2)cc(OC)c1OC | binding |  | competition with immobilised ligand | 10 µM | inhibition | 95% |
| O=c1[nH]c2ccccc2n1C1CCN(Cc2ccc(-c3[nH]c4cc5ncnc5cc4nc3-c3ccccc3)cc2)CC1 | cell-free assay |  |  | 0.5 µM | remaining signal | 99% |
| COc1ncccc1-c1cnn2ccc(N3CCN(C(=O)OC(C)C)CC3)nc12 | binding |  | competition with immobilised ligand | 1 µM | remaining binding | 86% |
| N#CC1(c2ccccn2)CCN(Cc2cc(C(=O)O)c(=O)n3ccccc23)CC1 | cell-free assay |  | competition with immobilised ligand | 1 µM | remaining binding | 99% |
| Cc1nn(C)cc1-c1nc2c(N3CCN(Cc4ccc(Cl)cc4)CC3)c(Cl)cnc2[nH]1 | binding |  | competition with immobilised ligand | 1 µM | remaining binding | 80% |
| CC(C)(C)c1cc(C=C(C#N)C#N)cc(Br)c1O | enzyme activity | inhibitor |  | 0.5 µM | remaining activity | 108% |
| Nc1ncc(-c2nc(N3CCOCC3)nc(N3CCOCC3)n2)c(C(F)F)n1 | binding |  | competition with immobilised ligand | 10 µM | remaining binding | 76% |
